Measured values: ChEMBL document CHEMBL1158762, “Antineoplastic agents. 534. isolation and structure of sansevistatins 1 and 2 from the African Sansevieria ehrenbergii” (2005)
≈ marks a conversion by molar mass, not a printed value. Calls of active or inactive are those of the source. The calls are words filed in the database; no cut-off is given here.

How the values were obtained:
Micrococcus luteus [1] = test: Antimicrobial activity against Micrococcus luteus presque Isle 456 at 64 ug/mL by broth micro dilution assay; type: functional, organism-based
Neisseria gonorrhoeae = test: Antimicrobial activity against Neisseria gonorrhoeae at 64 ug/mL by broth micro dilution assay; type: functional, organism-based
DU-145 = test: Growth inhibition of human DU145 cells after 48 hrs; type: functional; settings: DU-145, 48 h
How it was run: (§1)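 NCI sulforhodamine B assay. Cells in RPMI1640 with 5% fetal bovine serum were seeded and incubated 24 h, then exposed to serial dilutions for 48 h. Plates were TCA-fixed, SRB-stained and read for optical density. GI50 is the concentration giving 50% reduction in net protein increase, calculated from OD data.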

NCI-H460 = test: Growth inhibition of human NCI-H460 cells after 48 hrs; type: functional; settings: NCI-H460, 48 h; how it was run: as §1
Enterobacter cloacae = test: Antimicrobial activity against Enterobacter cloacae at 64 ug/mL by broth micro dilution assay; type: functional, organism-based
KM-20L2 = test: Growth inhibition of human KM20L2 cells after 48 hrs; type: functional; settings: KM-20L2, 48 h; how it was run: as §1
Cryptococcus neoformans [2] = test: Antimicrobial activity against Cryptococcus neoformans ATCC 90112 by broth micro dilution assay; type: functional
Escherichia coli = test: Antimicrobial activity against Escherichia coli at 64 ug/mL by broth micro dilution assay; type: functional, organism-based
Enterococcus faecalis = test: Antimicrobial activity against Enterococcus faecalis at 64 ug/mL by broth micro dilution assay; type: functional, organism-based
Candida albicans [3] = test: Antimicrobial activity against Candida albicans ATCC 90028 at 64 ug/mL by broth micro dilution assay; type: functional, organism-based
BXPC-3 = test: Growth inhibition of humanBxPC3 cells after 48 hrs; type: functional; settings: Homo sapiens, BXPC-3, 48 h; how it was run: as §1
Staphylococcus aureus = test: Antimicrobial activity against Staphylococcus aureus at 64 ug/mL by broth micro dilution assay; type: functional, organism-based
Streptococcus pneumoniae [4] = test: Antimicrobial activity against Streptococcus pneumoniae ATCC 6303 by broth micro dilution assay; type: functional
[5] = test system: Stenotrophomonas maltophilia; test: Antimicrobial activity against Stenotrophomonas maltophilia at 64 ug/mL by broth micro dilution assay; type: functional, organism-based
SF-268 = test: Growth inhibition of human SF268 cells after 48 hrs; type: functional; settings: SF-268, 48 h; how it was run: as §1
P388 = test: Growth inhibition of mouse P388 cells after 48 hrs; type: functional; settings: P388, 48 h, read-out: ED50 (the source's name)
How it was run: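 Murine P388 leukemia cells were preincubated 24 h in Fisher medium with 10% horse serum, then exposed to serial compound dilutions for 48 h. Cells were counted on an electronic particle counter, and ED50 for growth inhibition was calculated from the counts.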

MCF7 = test: Growth inhibition of human MCF7 cells after 48 hrs; type: functional; settings: MCF7, 48 h; how it was run: as §1
Candida albicans [6] = test: Antimicrobial activity against Candida albicans ATCC 90028 by broth micro dilution assay; type: functional
Streptococcus pneumoniae [7] = test: Antimicrobial activity against Streptococcus pneumoniae ATCC 6303 at 64 ug/mL by broth micro dilution assay; type: functional, organism-based
Micrococcus luteus [8] = test: Antimicrobial activity against Micrococcus luteus presque Isle 456 by broth micro dilution assay; type: functional
How it was run: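 NCCLS broth microdilution. Compounds reconstituted in a small volume of sterile DMSO and diluted in the appropriate medium immediately before testing. MIC read as the lowest concentration giving no visible growth (optically clear). Assays repeated on separate days.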

Cryptococcus neoformans [9] = test: Antimicrobial activity against Cryptococcus neoformans ATCC 90112 at 64 ug/mL by broth micro dilution assay; type: functional, organism-based

C[C@@H]1CC[C@@]2(OC1)O[C@H]1C[C@H]3[C@@H]4CC=C5C[C@@H](O[C@@H]6O[C@H](CO)[C@@H](O[C@@H]7OC[C@H](O)[C@H](O)[C@H]7O)[C@H](O)[C@H]6O[C@@H]6O[C@@H](C)[C@H](O)[C@@H](O)[C@H]6O)CC[C@]5(C)[C@H]4CC[C@]3(C)[C@H]1[C@@H]2C [SANSEVISTATIN 2]
Activity (Micrococcus luteus [1]): inactive | Activity (Neisseria gonorrhoeae): inactive | GI50 (DU-145): 0.42 µg/mL (≈ 0.491 µM) | GI50 (NCI-H460): 0.26 µg/mL (≈ 0.304 µM) | Activity (Enterobacter cloacae): inactive | GI50 (KM-20L2): 0.22 µg/mL (≈ 0.257 µM) | MIC (Cryptococcus neoformans [2]): 1 µg/mL (≈ 1.17 µM) | Activity (Escherichia coli): inactive | Activity (Enterococcus faecalis): inactive | Activity (Candida albicans [3]): inactive | GI50 (BXPC-3): 0.93 µg/mL (≈ 1.09 µM) | Activity (Staphylococcus aureus): inactive | MIC (Streptococcus pneumoniae [4]): 32 µg/mL (≈ 37.4 µM) | Activity [5]: inactive | GI50 (SF-268): 0.68 µg/mL (≈ 0.795 µM) | EC50 (P388): 1.7 µg/mL (≈ 1.99 µM) | GI50 (MCF7): 0.62 µg/mL (≈ 0.725 µM)

C[C@@H]1CC[C@@]2(OC1)O[C@H]1C[C@H]3[C@@H]4[C@H](O)C=C5C[C@@H](O[C@@H]6O[C@H](CO)[C@@H](O)[C@H](O)[C@H]6O[C@@H]6O[C@@H](C)[C@H](O)[C@@H](O)[C@H]6O)CC[C@]5(C)[C@H]4CC[C@]3(C)[C@H]1[C@@H]2C [SANSEVIERIN A]
Activity (Micrococcus luteus [1]): inactive | MIC (Candida albicans [6]): 64 µg/mL (≈ 86.6 µM) | Activity (Neisseria gonorrhoeae): inactive | GI50 (DU-145): > 10 µg/mL | GI50 (NCI-H460): > 10 µg/mL | Activity (Enterobacter cloacae): inactive | GI50 (KM-20L2): > 10 µg/mL | MIC (Cryptococcus neoformans [2]): 64 µg/mL (≈ 86.6 µM) | Activity (Escherichia coli): inactive | Activity (Enterococcus faecalis): inactive | Activity (Streptococcus pneumoniae [7]): inactive | GI50 (BXPC-3): > 10 µg/mL | Activity (Staphylococcus aureus): inactive | Activity [5]: inactive | GI50 (SF-268): > 10 µg/mL | EC50 (P388): > 10 µg/mL | GI50 (MCF7): > 10 µg/mL

C[C@@H]1CC[C@@]2(OC1)O[C@H]1C[C@H]3[C@@H]4CC=C5C[C@@H](O[C@@H]6O[C@H](CO)[C@@H](O[C@@H]7OC[C@@H](O)[C@H](O)[C@H]7O)[C@H](O)[C@H]6O[C@@H]6O[C@@H](C)[C@H](O)[C@@H](O)[C@H]6O)CC[C@]5(C)[C@H]4CC[C@]3(C)[C@H]1[C@@H]2C
Activity (Micrococcus luteus [1]): inactive | MIC (Candida albicans [6]): 4 µg/mL (≈ 4.68 µM) | Activity (Neisseria gonorrhoeae): inactive | GI50 (DU-145): 1.1 µg/mL (≈ 1.29 µM) | GI50 (NCI-H460): 1.2 µg/mL (≈ 1.4 µM) | Activity (Enterobacter cloacae): inactive | GI50 (KM-20L2): 0.5 µg/mL (≈ 0.585 µM) | MIC (Cryptococcus neoformans [2]): 2 µg/mL (≈ 2.34 µM) | Activity (Escherichia coli): inactive | Activity (Enterococcus faecalis): inactive | Activity (Streptococcus pneumoniae [7]): inactive | GI50 (BXPC-3): 1.7 µg/mL (≈ 1.99 µM) | Activity (Staphylococcus aureus): inactive | Activity [5]: inactive | GI50 (SF-268): 1.3 µg/mL (≈ 1.52 µM) | EC50 (P388): 2.6 µg/mL (≈ 3.04 µM) | GI50 (MCF7): 1.4 µg/mL (≈ 1.64 µM)

C=C1CC[C@@]2(OC1)O[C@H]1C[C@H]3[C@@H]4CC=C5C[C@@H](O[C@@H]6O[C@H](CO)[C@@H](O[C@@H]7O[C@@H](C)[C@H](O)[C@@H](O)[C@H]7O)[C@H](O)[C@H]6O[C@@H]6O[C@@H](C)[C@H](O)[C@@H](O)[C@H]6O)CC[C@]5(C)[C@H]4CC[C@]3(C)[C@H]1[C@@H]2C [SANSEVISTATIN 1]
Activity (Micrococcus luteus [1]): inactive | MIC (Candida albicans [6]): 2 µg/mL (≈ 2.31 µM) | Activity (Neisseria gonorrhoeae): inactive | GI50 (DU-145): 1 µg/mL (≈ 1.15 µM) | GI50 (NCI-H460): 0.43 µg/mL (≈ 0.496 µM) | Activity (Enterobacter cloacae): inactive | GI50 (KM-20L2): 0.47 µg/mL (≈ 0.542 µM) | MIC (Cryptococcus neoformans [2]): 1 µg/mL (≈ 1.15 µM) | Activity (Escherichia coli): inactive | Activity (Enterococcus faecalis): inactive | Activity (Streptococcus pneumoniae [7]): inactive | GI50 (BXPC-3): 1.1 µg/mL (≈ 1.27 µM) | Activity (Staphylococcus aureus): inactive | Activity [5]: inactive | GI50 (SF-268): 1.3 µg/mL (≈ 1.5 µM) | EC50 (P388): 1.6 µg/mL (≈ 1.85 µM) | GI50 (MCF7): 1.1 µg/mL (≈ 1.27 µM)

C[C@@H]1CC[C@@]2(OC1)O[C@H]1C[C@H]3[C@@H]4CC=C5C[C@@H](O[C@@H]6O[C@H](CO)[C@@H](O)[C@H](O)[C@H]6O[C@@H]6O[C@@H](C)[C@H](O)[C@@H](O)[C@H]6O)CC[C@]5(C)[C@H]4CC[C@]3(C)[C@H]1[C@@H]2C [OPHIOPOGONIN C]
Activity (Micrococcus luteus [1]): inactive | MIC (Candida albicans [6]): 2 µg/mL (≈ 2.77 µM) | Activity (Neisseria gonorrhoeae): inactive | GI50 (DU-145): 1.6 µg/mL (≈ 2.21 µM) | GI50 (NCI-H460): 1.8 µg/mL (≈ 2.49 µM) | Activity (Enterobacter cloacae): inactive | GI50 (KM-20L2): 1.7 µg/mL (≈ 2.35 µM) | MIC (Cryptococcus neoformans [2]): 1 µg/mL (≈ 1.38 µM) | Activity (Escherichia coli): inactive | Activity (Enterococcus faecalis): inactive | GI50 (BXPC-3): 1.8 µg/mL (≈ 2.49 µM) | Activity (Staphylococcus aureus): inactive | MIC (Streptococcus pneumoniae [4]): 16 µg/mL (≈ 22.1 µM) | Activity [5]: inactive | GI50 (SF-268): 1.8 µg/mL (≈ 2.49 µM) | EC50 (P388): 1.5 µg/mL (≈ 2.07 µM) | GI50 (MCF7): 2 µg/mL (≈ 2.77 µM)

C[C@@H]1CC[C@@]2(OC1)O[C@H]1C[C@H]3[C@@H]4CC=C5C[C@@H](O[C@@H]6O[C@H](CO)[C@@H](O[C@@H]7O[C@@H](C)[C@H](O)[C@@H](O)[C@H]7O)[C@H](O)[C@H]6O[C@@H]6O[C@@H](C)[C@H](O)[C@@H](O)[C@H]6O)CC[C@]5(C)[C@H]4CC[C@]3(C)[C@H]1[C@@H]2C [DIOSCIN]
MIC (Candida albicans [6]): 2 µg/mL (≈ 2.3 µM) | Activity (Neisseria gonorrhoeae): inactive | GI50 (DU-145): 1.6 µg/mL (≈ 1.84 µM) | GI50 (NCI-H460): 1.6 µg/mL (≈ 1.84 µM) | Activity (Enterobacter cloacae): inactive | MIC (Micrococcus luteus [8]): 4 µg/mL (≈ 4.6 µM) | GI50 (KM-20L2): 1.6 µg/mL (≈ 1.84 µM) | MIC (Cryptococcus neoformans [2]): 1 µg/mL (≈ 1.15 µM) | Activity (Escherichia coli): inactive | Activity (Enterococcus faecalis): inactive | GI50 (BXPC-3): 1.1 µg/mL (≈ 1.27 µM) | Activity (Staphylococcus aureus): inactive | MIC (Streptococcus pneumoniae [4]): 32 µg/mL (≈ 36.8 µM) | Activity [5]: inactive | GI50 (SF-268): 1.2 µg/mL (≈ 1.38 µM) | EC50 (P388): 1.5 µg/mL (≈ 1.73 µM) | GI50 (MCF7): 1.6 µg/mL (≈ 1.84 µM)

C[C@@H]1CC[C@@]2(OC1)O[C@H]1C[C@H]3[C@@H]4CC=C5C[C@@H](O)CC[C@]5(C)[C@H]4CC[C@]3(C)[C@H]1[C@@H]2C [DISOGENIN]
Activity (Neisseria gonorrhoeae): inactive | GI50 (DU-145): 8.5 µg/mL (≈ 20.5 µM) | GI50 (NCI-H460): > 10 µg/mL | Activity (Enterobacter cloacae): inactive | MIC (Micrococcus luteus [8]): 32 µg/mL (≈ 77.2 µM) | GI50 (KM-20L2): > 10 µg/mL | Activity (Cryptococcus neoformans [9]): inactive | Activity (Escherichia coli): inactive | Activity (Enterococcus faecalis): inactive | Activity (Candida albicans [3]): inactive | Activity (Streptococcus pneumoniae [7]): inactive | GI50 (BXPC-3): > 10 µg/mL | Activity (Staphylococcus aureus): inactive | Activity [5]: inactive | GI50 (SF-268): > 10 µg/mL | EC50 (P388): 4.3 µg/mL (≈ 10.4 µM) | GI50 (MCF7): > 10 µg/mL
